T cruzi repl: T. cruzi replication inhibition; T. cruzi beta-gal in NIH3T3, luminescence, 90 h; inhibition, % (test concentration not listed); hit rate 1.4% among 300,000; AID 1885;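 active means mean inhibition across valid replicates above about 55%, limit read from the data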;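 further: signal also drops with host cell toxicity which is not excluded here; higher percent means less beta-gal luminescence so fewer parasites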
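System: mouse NIH/3T3 fibroblasts infected with β-gal-expressing T. cruzi Tulahuen C4 / Input: NIH/3T3 cells, 5,000 per well / Buffer or medium: Low-serum DMEM with 2% FBS / Probe or stimulus: 5000 reporter trypomastigotes per well / Schedule: ≥90 h infection period, 3 h prior cell attachment / Measured by: GalScreen luminescence, 60 min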
CHT block: inhibits the human high affinity choline transporter | Q9GZV3 | CHT-expressing cells, membrane potential dye, choline response; hits give low values | B-score at 10 µM | hit rate 0.86% among 310,000 | AID 488975;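 active means B-score over 3 SD under the library average, and starting fluorescence ratio not unusually high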;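 further: choline stimulus applied at its EC90 after an EC20 pre-addition; B-score computed on integrated fluorescence ratio after choline addition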
Target sequence (Q9GZV3 whole entry, looked up): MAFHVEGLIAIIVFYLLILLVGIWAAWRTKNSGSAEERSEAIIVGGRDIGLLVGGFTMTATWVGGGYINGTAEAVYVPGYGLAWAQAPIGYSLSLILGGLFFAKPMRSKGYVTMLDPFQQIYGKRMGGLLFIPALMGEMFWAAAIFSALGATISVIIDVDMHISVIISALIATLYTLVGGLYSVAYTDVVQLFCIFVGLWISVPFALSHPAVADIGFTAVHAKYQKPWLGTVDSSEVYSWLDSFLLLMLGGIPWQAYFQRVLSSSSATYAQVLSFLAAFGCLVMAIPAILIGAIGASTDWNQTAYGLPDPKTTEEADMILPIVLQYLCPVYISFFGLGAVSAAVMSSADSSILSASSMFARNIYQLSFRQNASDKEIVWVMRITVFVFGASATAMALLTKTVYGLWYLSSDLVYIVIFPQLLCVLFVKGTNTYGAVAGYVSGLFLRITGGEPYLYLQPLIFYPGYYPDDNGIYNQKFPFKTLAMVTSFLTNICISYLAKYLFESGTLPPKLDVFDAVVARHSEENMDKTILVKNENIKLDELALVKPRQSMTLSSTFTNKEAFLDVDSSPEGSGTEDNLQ
PolyA inhibitor: inhibitors of polyadenylation in S. cerevisiae; S. cerevisiae SKY197-pL101 polyadenylation reporter, beta-gal luminescence; efflux-impaired pdr1/pdr3 knockout yeast; score 100 = 6 SD above DMSO; activity score, % at 12 µM; hit rate 0.02% among 300,000; AID 1875;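 active means lowest replicate activity score at least 50, where 100 means six control SD above control mean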;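 further: yeast exposed to compound for 9 h at 30 °C; higher score means more reporter readthrough which indicates perturbed polyadenylation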
CHT allo act: allosteric activators of human choline transporter CHT; Q9GZV3; CHT-expressing cells, membrane potential dye, choline EC20; hits give high values; LV-AA mutant CHT in HEK293 cells; B-score at 10 µM; hit rate 0.49% among 310,000; AID 488977;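 active means initial fluorescence not abnormally high and integrated response B-score, plate-corrected, over 3 SD above library mean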
Numbers stand for hits. An excerpt weighted towards active compounds, which were near 2.6% of everything screened.

For COc1ccc(-c2[nH]ncc2/C=N/NC(=O)c2ccncc2)c(OC)c1 the results were T cruzi repl inactive, CHT block inactive, PolyA inhibitor inactive and CHT allo act inactive.
For CCSc1nc(N2CCOCC2)c2c(c1C#N)CC(C)(C)N(C)C2 the results were T cruzi repl inactive, CHT block inactive, PolyA inhibitor inactive and CHT allo act inactive.
CCN(CC)CCNC(=O)COc1ccc(OC)cc1 was read as T cruzi repl inactive, CHT block inactive, PolyA inhibitor inactive and CHT allo act inactive.
`CC(=O)Nc1ccc(S(=O)(=O)N2C(C)CCCC2C)cc1` (stereo not given) gave T cruzi repl inactive, CHT block inactive, PolyA inhibitor inactive and CHT allo act inactive.
Cc1ccc(N2C(=O)CC(Sc3nc4ccccc4o3)C2=O)cc1Cl (stereo not given) was read as T cruzi repl 69, CHT block inactive, PolyA inhibitor inactive and CHT allo act inactive.
Screening Cc1cc(-n2c(C)cc(C(=O)CN3C(=O)NC4(CCCC4)C3=O)c2C)no1 returned T cruzi repl inactive, CHT block inactive, PolyA inhibitor inactive and CHT allo act inactive.
For CN(C)CCCNC(=O)c1ccc(Cl)c(S(=O)(=O)N(C)c2ccccc2)c1 the results were T cruzi repl 65, CHT block inactive, PolyA inhibitor inactive and CHT allo act inactive.
`CC(C)(C)c1ccc2c(c1)OC(C(=O)N/N=C/c1ccc([N+](=O)[O-])o1)CO2` (stereo not given) gave T cruzi repl 60, CHT block inactive, PolyA inhibitor inactive and CHT allo act inactive.
Screening Oc1ccccc1Nc1nc(NCc2ccco2)c2ccccc2n1 returned T cruzi repl inactive, CHT block inactive, PolyA inhibitor inactive and CHT allo act inactive.
For CCN1/C(=C/c2ccc3cc(C)ccc3[n+]2CC)Sc2ccccc21 the results were T cruzi repl inactive, CHT block inactive and CHT allo act inactive.
`CC(OC(=O)/C=C/c1ccc2ccccc2n1)C(=O)NCc1ccccc1` (stereo not given) gave T cruzi repl inactive, CHT block inactive, PolyA inhibitor inactive and CHT allo act inactive.
`Cc1nnc(Cn2cnc3c2c(=O)n(C)c(=O)n3C)o1` gave T cruzi repl inactive, CHT block inactive, PolyA inhibitor inactive and CHT allo act inactive.
For O=C(N/N=C/c1ccc([N+](=O)[O-])s1)C(O)c1ccccc1 (stereo not given) the results were T cruzi repl 77, CHT block inactive, PolyA inhibitor inactive and CHT allo act inactive.
Screening CCCCCCCCCCCCCCCCn1cc[n+](C)c1 returned T cruzi repl 67, CHT block inactive, PolyA inhibitor inactive and CHT allo act inactive.
For O=C(Nc1ccccc1N1CCCC1)c1ccc([N+](=O)[O-])o1 the results were T cruzi repl 62, CHT block inactive, PolyA inhibitor inactive and CHT allo act inactive.
O=C(NC(NC(=S)Nc1ccc(Cl)cc1Cl)C(Cl)(Cl)Cl)c1cccc([N+](=O)[O-])c1 (stereo not given) was read as T cruzi repl 74, CHT block inactive, PolyA inhibitor inactive and CHT allo act inactive.
Screening COc1c(C)cc(Br)cc1C(=O)Nc1ccc(Cc2ccncc2)cc1 returned T cruzi repl 61, CHT block inactive, PolyA inhibitor inactive and CHT allo act inactive.
CCCn1cc2c(c1-c1ccc(C)cc1)c(=O)n(C)c(=O)n2C was read as T cruzi repl inactive, CHT block inactive, PolyA inhibitor inactive and CHT allo act inactive.
Screening C=CCn1c(SCc2cc(=O)n3ccsc3n2)nc2ccccc2c1=O returned T cruzi repl inactive, CHT block inactive, PolyA inhibitor inactive and CHT allo act inactive.
O=C(CN1C(=O)S/C(=C\c2ccccc2Cl)C1=O)NCCCn1ccnc1 was read as T cruzi repl inactive, CHT block inactive, PolyA inhibitor inactive and CHT allo act inactive.
For COC(=O)c1ccc(N2CCN(C)CC2)c(NC(=O)c2ccc(-c3ccc(Cl)cc3)o2)c1 the results were T cruzi repl inactive, CHT block inactive, PolyA inhibitor inactive and CHT allo act inactive.
`O=c1[nH]c2cc3c(cc2cc1CN(Cc1cccs1)Cc1nnnn1Cc1ccco1)OCCO3` gave T cruzi repl inactive, CHT block inactive, PolyA inhibitor inactive and CHT allo act inactive.
For CCC(OC(=O)c1ccco1)C(=O)NCc1ccc2c(c1)OCO2 (stereo not given) the results were T cruzi repl inactive, CHT block inactive, PolyA inhibitor inactive and CHT allo act inactive.
For CC(C)(C)n1nnnc1C(c1cccs1)N1CCCC2(CCCCC2)C1 (stereo not given) the results were T cruzi repl 63, CHT block inactive, PolyA inhibitor inactive and CHT allo act inactive.
`O=C(NC(Nc1nc2ccc([N+](=O)[O-])cc2s1)(C(F)(F)F)C(F)(F)F)c1cccnc1` gave T cruzi repl 56.4, CHT block inactive, PolyA inhibitor inactive and CHT allo act inactive.
Screening O=C(NC1CCCCC1)C(c1ccncc1)N(Cc1ccccc1)C(=O)c1ccc(-c2ccccc2)[nH]1 (stereo not given) returned T cruzi repl 70, CHT block inactive, PolyA inhibitor inactive and CHT allo act inactive.
`FC(F)Sc1ccc(N=C2NN=C(c3ccc4c(c3)OCCO4)CS2)cc1` gave T cruzi repl 69.2, CHT block inactive, PolyA inhibitor inactive and CHT allo act inactive.
CCN(CC)c1cc(C)c2cc(NC(=O)c3ccccc3F)ccc2n1 was read as T cruzi repl inactive, CHT block inactive, PolyA inhibitor inactive and CHT allo act inactive.
`COc1ccccc1NC(=O)C(=O)N/N=C/c1ccc([N+](=O)[O-])s1` gave T cruzi repl 62 and PolyA inhibitor inactive.
Screening Oc1c(C=Nc2cccc3cccnc23)sc2ccccc12 returned T cruzi repl 55, CHT block inactive, PolyA inhibitor inactive and CHT allo act inactive.
Screening Cc1ccc(C2(c3ccc(C)cc3)CC2C(=O)Nc2ccc([N+](=O)[O-])cc2O)cc1 (stereo not given) returned T cruzi repl 55, CHT block inactive, PolyA inhibitor inactive and CHT allo act inactive.
For Cc1cc(NC2CCCCC2)nc(N2CCOCC2)n1 the results were T cruzi repl inactive, CHT block inactive, PolyA inhibitor inactive and CHT allo act inactive.
For Cc1ccc(S(=O)(=O)c2ccc([N+](=O)[O-])cn2)cc1 the results were T cruzi repl 67.4, CHT block inactive, PolyA inhibitor inactive and CHT allo act inactive.
`O=C(CCc1nc2ccccc2c(=O)[nH]1)N1CCN(C/C=C/c2ccccc2)CC1` gave T cruzi repl 82, CHT block inactive, PolyA inhibitor inactive and CHT allo act inactive.
COC(=O)C(C)N1CCC(=O)c2ccccc2S1(=O)=O (stereo not given) was read as T cruzi repl inactive, CHT block inactive, PolyA inhibitor inactive and CHT allo act inactive.

Screening data: PubChem BioAssay, several laboratories
